According to ChEMBL document CHEMBL3593207, “Imidazole clubbed 1,3,4-oxadiazole derivatives as potential antifungal agents” (2015):

Assays:
Assay type in all cases: functional
Candida tropicalis [1] = experiment: Antifungal activity against Candida tropicalis ATCC 750 by broth microdilution assay
How it was run: (§1)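 CLSI M27-A3 broth microdilution. Compounds diluted to 1 mg/ml in 1% DMSO. Fluconazole (1 mg/ml) served as positive control, 1% DMSO as vehicle control, with media and culture controls. Triplicate at each concentration, repeated thrice. Inocula came from YPDA stocks subcultured in broth for 48 h at 37 °C.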

Candida albicans [2] = experiment: Antifungal activity against clinical isolates of Candida albicans 2367 by broth microdilution assay; how it was run: as §1
Candida albicans [3] = experiment: Antifungal activity against clinical isolates of Candida albicans 2323 by broth microdilution assay; how it was run: as §1
Candida albicans [4] = experiment: Antifungal activity against clinical isolates of Candida albicans 2779 by broth microdilution assay; how it was run: as §1
Candida tropicalis [5] = experiment: Antifungal activity against clinical isolates of Candida tropicalis 2029 by broth microdilution assay; how it was run: as §1
Candida albicans [6] = experiment: Antifungal activity against Candida albicans ATCC 10261 by broth microdilution assay; how it was run: as §1
Candida tropicalis [7] = experiment: Antifungal activity against clinical isolates of Candida tropicalis 2356 by broth microdilution assay; how it was run: as §1

Measured: MIC

CCc1ccnc(-c2nccn2Cc2nnc(-c3ccccc3Cl)o2)c1
> 1000 µg/mL: all assays above

CCc1ccnc(-c2nccn2Cc2nnc(-c3ccc(Cl)cc3)o2)c1
> 1000 µg/mL: all assays above

CCc1ccnc(-c2nccn2Cc2nnc(-c3ccc(Cl)cc3Cl)o2)c1
> 1000 µg/mL: all assays above

CCc1ccnc(-c2nccn2Cc2nnc(COc3ccc(Cl)cc3)o2)c1
> 1000 µg/mL: all assays above

CCc1ccnc(-c2nccn2Cc2nnc(Cc3ccc(C(C)C)cc3)o2)c1
> 1000 µg/mL: all assays above
